Laboratory results as given in ChEMBL document CHEMBL4257484, “Membrane-active antimicrobial poly(amino-modified alkyl) β-cyclodextrins synthesized via click reactions” (Medchemcomm, 2018).
Converted amounts (≈) assume the structure as drawn.

Legend:
[1] = Hemolytic activity in rabbit RBC at 5 uM after 20 mins relative to control; assay type: ADME, cell-based, Oryctolagus cuniculus, Erythrocyte; details: rabbit red blood cells (erythrocytes), read-out: Activity
Procedure, shortened: (§1)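 Rabbit erythrocytes suspended in 150 mM NaCl/10 mM Hepes-NaOH, pH 7.4, at 0.5% hematocrit (final) and incubated with compound at 37 °C. The table footnote gives 20 min; the methods section gives 30 min. Hemolysis was read as absorbance at 540 nm, with 50 µM lysolecithin defining 100% hemolysis.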

Salmonella typhimurium = assay: Antibacterial activity against drug-sensitive Salmonella typhimurium LT2 after 20 hrs by liquid microdilution method; assay type: functional, Salmonella enterica subsp. enterica serovar Typhimurium; details: Salmonella enterica, LT2, 20 h
Procedure, shortened: (§2)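 Two-fold serial dilutions of compound in Mueller–Hinton broth, inoculated with 1 × 10^4 cells and cultured at 37 °C for 20 h in microtiter wells.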

[2] = Hemolytic activity in rabbit RBC at 50 uM after 20 mins relative to control; assay type: ADME, cell-based, Oryctolagus cuniculus, Erythrocyte; details: rabbit red blood cells (erythrocytes), read-out: Activity; procedure, shortened: as §1
[3] = Hemolytic activity in rabbit RBC at 10 uM after 20 mins relative to control; assay type: ADME, cell-based, Oryctolagus cuniculus, Erythrocyte; details: rabbit red blood cells (erythrocytes), read-out: Activity; procedure, shortened: as §1
Escherichia coli = assay: Antibacterial activity against drug-sensitive Escherichia coli K-12 W3110 after 20 hrs by liquid microdilution method; assay type: functional; details: K-12 substr. W3110, 20 h; procedure, shortened: as §2
Enterococcus faecalis [4] = assay: Antibacterial activity against drug-resistant Enterococcus faecalis MS29030 after 18 to 20 hrs by agar dilution method; assay type: functional
Procedure, shortened: (§3)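 Agar dilution per CLSI. Overnight broth cultures were diluted 100-fold, and one loopful (about 10^5 to 10^4 CFU) was spotted onto agar plates containing the CD. Growth was scored after 18–20 h at 37 °C. MIC values are in µM.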

Enterococcus faecalis [5] = assay: Antibacterial activity against vancomycin-resistant Enterococcus faecalis MS29016 after 18 to 20 hrs by agar dilution method; assay type: functional; procedure, shortened: as §3
Staphylococcus aureus [6] = assay: Antibacterial activity against methicillin-sensitive Staphylococcus aureus FDA 209P after 20 hrs by liquid microdilution method; assay type: functional; procedure, shortened: as §2
[7] = Hemolytic activity in rabbit RBC at 1 uM after 20 mins relative to control; assay type: ADME, cell-based, Oryctolagus cuniculus, Erythrocyte; details: rabbit red blood cells (erythrocytes), read-out: Activity; procedure, shortened: as §1
[8] = Hemolytic activity in rabbit RBC at 20 uM after 20 mins relative to control; assay type: ADME, cell-based, Oryctolagus cuniculus, Erythrocyte; details: rabbit red blood cells (erythrocytes), read-out: Activity; procedure, shortened: as §1
[9] = Lipophilicity, log P of the compound; assay type: physicochemical; details: octanol/water
Pseudomonas aeruginosa = assay: Antibacterial activity against drug-sensitive Pseudomonas aeruginosa PAO1 after 20 hrs by liquid microdilution method; assay type: functional; details: PAO1, 20 h; procedure, shortened: as §2
Enterococcus faecium = assay: Antibacterial activity against drug-resistant Enterococcus faecium MS29120 after 18 to 20 hrs by agar dilution method; assay type: functional; procedure, shortened: as §3
Streptococcus agalactiae = assay: Antibacterial activity against drug-resistant Streptococcus agalactiae B1 after 18 to 20 hrs by agar dilution method; assay type: functional; procedure, shortened: as §3
[10] = Hemolytic activity in rabbit RBC at 2 uM after 20 mins relative to control; assay type: ADME, cell-based, Oryctolagus cuniculus, Erythrocyte; details: rabbit red blood cells (erythrocytes), read-out: Activity; procedure, shortened: as §1
Staphylococcus aureus [11] = assay: Antibacterial activity against methicillin-resistant Staphylococcus aureus MS29202 after 18 to 20 hrs by agar dilution method; assay type: functional; procedure, shortened: as §3
Bacillus subtilis = assay: Antibacterial activity against drug-sensitive Bacillus subtilis 168 after 20 hrs by liquid microdilution method; assay type: functional; details: subsp. subtilis str. 168, 20 h; procedure, shortened: as §2

Row | Compound | hemolysis at 20 min, 5 µM [1] [%] | MIC (Salmonella typhimurium) [µM] | hemolysis at 20 min, 50 µM [2] [%] | hemolysis at 20 min, 10 µM [3] [%] | MIC (Escherichia coli) [µM] | MIC (Enterococcus faecalis [4]) [µM] | MIC (Enterococcus faecalis [5]) [µM] | MIC (Staphylococcus aureus [6]) [µM] | hemolysis at 20 min, 1 µM [7] [%] | hemolysis at 20 min, 20 µM [8] [%] | logP [9] | MIC (Pseudomonas aeruginosa) [µM] | MIC (Enterococcus faecium) [µM] | MIC (Streptococcus agalactiae) [µM] | hemolysis at 20 min, 2 µM [10] [%] | MIC (Staphylococcus aureus [11]) [µM] | MIC (Bacillus subtilis) [µM]
1 | O[C@@H]1[C@@H](O)[C@H]2O[C@H]3[C@H](O)[C@@H](O)[C@@H](O[C@H]4[C@H](O)[C@@H](O)[C@@H](O[C@H]5[C@H](O)[C@@H](O)[C@@H](O[C@H]6[C@H](O)[C@@H](O)[C@@H](O[C@H]7[C@H](O)[C@@H](O)[C@@H](O[C@H]8[C@H](O)[C@@H](O)[C@@H](O[C@@H]1[C@@H](Cn1cc(CNCC9CCCCC9)nn1)O2)O[C@@H]8Cn1cc(CNCC2CCCCC2)nn1)O[C@@H]7Cn1cc(CNCC2CCCCC2)nn1)O[C@@H]6Cn1cc(CNCC2CCCCC2)nn1)O[C@@H]5Cn1cc(CNCC2CCCCC2)nn1)O[C@@H]4Cn1cc(CNCC2CCCCC2)nn1)O[C@@H]3Cn1cc(CNCC2CCCCC2)nn1 | 13 | 10 (≈ 23.7 µg/mL) | 107 | 38 | 5 (≈ 11.8 µg/mL) | > 40 | 40 (≈ 94.8 µg/mL) | 3 to 10 (≈ 7.11 to 23.7 µg/mL) | 0 | 78 | -0.16 | 20 (≈ 47.4 µg/mL) | 20 (≈ 47.4 µg/mL) | 40 (≈ 94.8 µg/mL) | 0 | 40 (≈ 94.8 µg/mL) | 3 (≈ 7.11 µg/mL)
2 | NCCCCCCCc1cn(C[C@H]2O[C@@H]3O[C@H]4[C@H](O)[C@@H](O)[C@@H](O[C@H]5[C@H](O)[C@@H](O)[C@@H](O[C@H]6[C@H](O)[C@@H](O)[C@@H](O[C@H]7[C@H](O)[C@@H](O)[C@@H](O[C@H]8[C@H](O)[C@@H](O)[C@@H](O[C@H]9[C@H](O)[C@@H](O)[C@@H](O[C@H]2[C@H](O)[C@H]3O)O[C@@H]9Cn2cc(CCCCCCCN)nn2)O[C@@H]8Cn2cc(CCCCCCCN)nn2)O[C@@H]7Cn2cc(CCCCCCCN)nn2)O[C@@H]6Cn2cc(CCCCCCCN)nn2)O[C@@H]5Cn2cc(CCCCCCCN)nn2)O[C@@H]4Cn2cc(CCCCCCCN)nn2)nn1 | 4 | > 42 | 3 | 3 | > 42 | > 42 | > 42 | 3 to 21 (≈ 6.85 to 48 µg/mL) | 3 | 4 | -0.43 | > 42 | 21 (≈ 48 µg/mL) | 42 (≈ 96 µg/mL) | 1 | 42 (≈ 96 µg/mL) | 5 (≈ 11.4 µg/mL)
3 | O[C@@H]1[C@@H](O)[C@H]2O[C@H]3[C@H](O)[C@@H](O)[C@@H](O[C@H]4[C@H](O)[C@@H](O)[C@@H](O[C@H]5[C@H](O)[C@@H](O)[C@@H](O[C@H]6[C@H](O)[C@@H](O)[C@@H](O[C@H]7[C@H](O)[C@@H](O)[C@@H](O[C@H]8[C@H](O)[C@@H](O)[C@@H](O[C@@H]1[C@@H](Cn1cc(CNCc9ccccc9)nn1)O2)O[C@@H]8Cn1cc(CNCc2ccccc2)nn1)O[C@@H]7Cn1cc(CNCc2ccccc2)nn1)O[C@@H]6Cn1cc(CNCc2ccccc2)nn1)O[C@@H]5Cn1cc(CNCc2ccccc2)nn1)O[C@@H]4Cn1cc(CNCc2ccccc2)nn1)O[C@@H]3Cn1cc(CNCc2ccccc2)nn1 | 4 | 21 (≈ 48.9 µg/mL) | 11 | 2 | 21 (≈ 48.9 µg/mL) | > 41 | 41 (≈ 95.4 µg/mL) | 5 (≈ 11.6 µg/mL) | 2 | 3 | -0.26 | 21 (≈ 48.9 µg/mL) | 41 (≈ 95.4 µg/mL) | 21 (≈ 48.9 µg/mL) | 4 | 41 (≈ 95.4 µg/mL) | 5 (≈ 11.6 µg/mL)
